Drawing on ChEMBL document CHEMBL4011655, “Conformation-Based Design and Synthesis of Apratoxin A Mimetics Modified at the α,β-Unsaturated Thiazoline Moiety” (J Med Chem, 2017), this text covers IC50, GI50 and metabolised for 18 compounds.

In data set [1] the test system is HCT-116. Briefly: Cytotoxicity against human HCT116 cells assessed as reduction in cell viability after 48 hrs by WST8 assay. It is filed as functional, cell-based. To be noted: HCT-116, 48 h. An outline of the steps: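 HCT-116 cells grown in RPMI 1640 with 10% FBS and penicillin/streptomycin, plated near-confluent at 5 × 10^3 cells/well and left 24 h at 37 °C, 5% CO2. Compounds (DMSO stocks 0.01–100 μM) added to give final 0.1–1000 nM, 1% DMSO vehicle. After 48 h, WST-8 added for 2 h, absorbance read at 450 nm (reference 595 nm), vehicle taken as 100%. IC50 by probit analysis; three independent experiments.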
On the technique in general: Tetrazolium dyes change colour on reduction, which living cells bring about.

Another data set relates to Huh-7. Nature of the data set: Growth inhibition of human HuH7 cells after 72 hrs by Cell-Titer Glo assay. It is filed as functional. To be noted: Huh-7, 72 h. The method, boiled down:
(§1)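 Cells seeded in 384-well plates at 1–3 × 10^3 cells/well and grown 24 h at 37 °C, 5% CO2. Compounds added at final 0.03 nM to 1 μM (10-point), DMSO vehicle at most 0.25%.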

Data set [2] relates to HCT-116. Nature of the data set: Growth inhibition of human HCT116 cells after 72 hrs by Cell-Titer Glo assay. Type of data set: functional. As to conditions: HCT-116, 72 h. An outline of the steps: as §1
Data set [3] can be described thus: Drug metabolism in human liver microsomes after 35 mins in presence of NADPH by LC-MS/MS analysis. It is filed as ADME, microsome. To be noted: read-out: Drug metabolism. The method, boiled down: (§2)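 Pooled liver microsomes at 0.1 mg/mL protein with 3.25 mmol/L β-NADPH in 125 mmol/L phosphate buffer. Compound at 100 nmol/L, added in CH3CN. Incubated 37 °C for 35 min, stopped with methanol, held at −20 °C for 30 min, then centrifuged. Parent compound loss measured by LC-MS/MS; duplicate incubations.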
(In general: Liver microsomes are a subcellular fraction often used to study metabolism.)

A further data set relates to BXPC-3. Nature of the data set: Growth inhibition of human BxPC3 cells after 72 hrs by Cell-Titer Glo assay. It is filed as functional. To be noted: BXPC-3, 72 h. An outline of the steps: as §1
For the next data set, the system named is MCF7. Briefly: Growth inhibition of human MCF7 cells after 72 hrs by Cell-Titer Glo assay. As to conditions: MCF7, 72 h. Type of data set: functional. An outline of the steps: as §1
The subject of another data set is A549. Nature of the data set: Growth inhibition of human A549 cells after 72 hrs by Cell-Titer Glo assay. It is filed as functional. To be noted: A549, 72 h. An outline of the steps: as §1
The test system of a further data set is U-87 MG. Nature of the data set: Growth inhibition of human U87MG cells after 72 hrs by Cell-Titer Glo assay. Type of data set: functional, U-87MG ATCC. An outline of the steps:
as §1

In the next data set the test system is 786-0. Briefly: Growth inhibition of human 786-O cells after 72 hrs by Cell-Titer Glo assay. Type of data set: functional. To be noted: 786-0, 72 h. An outline of the steps:
as §1

For a further data set, the system named is SK-OV-3. Briefly: Growth inhibition of human SKOV3 cells after 72 hrs by Cell-Titer Glo assay. Type of data set: functional. To be noted: SK-OV-3, 72 h. The method, boiled down:
as §1

A short description of data set [4]: Growth inhibition of human HEC6 cells after 72 hrs by Cell-Titer Glo assay. Type of data set: functional. To be noted: HEC-6, 72 h. The method, boiled down:
as §1

Data set [5] in a line: Drug metabolism in mouse liver microsomes after 35 mins in presence of NADPH by LC-MS/MS analysis. Type of data set: ADME, microsome. To be noted: read-out: Drug metabolism. The method, boiled down:
as §2

The next data set deals with MKN-74. Nature of the data set: Growth inhibition of human MKN74 cells after 72 hrs by Cell-Titer Glo assay. Type of data set: functional. As to conditions: MKN-74, 72 h. The method, boiled down: as §1

As for `CC[C@H](C)[C@H]1C(=O)N2CCC[C@H]2C(=O)O[C@H](C(C)(C)C)C[C@@H](C)C[C@H](O)[C@H](C)C(=O)N2CCC(CC2)C(=O)N[C@@H](Cc2ccccc2)C(=O)N(C)[C@@H](C)C(=O)N1C`, the IC50 in the data set on HCT-116 [1] is 490 nM.
For the compound `CC[C@H](C)[C@H]1C(=O)N2CCC[C@H]2C(=O)O[C@H](C(C)(C)C)C[C@@H](C)C[C@H](O)[C@H](C)C(=O)NCc2cccc(c2)C(=O)N[C@@H](Cc2ccc(OC)cc2)C(=O)N(C)[C@@H](C)C(=O)N1C`, the IC50 in the data set on HCT-116 [1] came out at 820 nM.
As to `CC[C@H](C)[C@H]1C(=O)N2CCC[C@H]2C(=O)O[C@H](C(C)(C)C)C[C@@H](C)C[C@H](O)[C@H](C)C(=O)N2CCC(CC2)C(=O)N[C@@H](Cc2ccc(-c3ccccc3)cc2)C(=O)N(C)[C@@H](C)C(=O)N1C`, the concentration for 50% growth inhibition (GI50) in the data set with Huh-7 was 6.8 nM; in the data set with HCT-116 [2], 11 nM; with BXPC-3, 4 nM; in the data set on MCF7, > 1000 nM; with A549, 6.3 nM; with U-87 MG it was 12 nM. Besides, the GI50 in the data set with 786-0 stood at 120 nM; in the data set with SK-OV-3, 18 nM; in [4], 23 nM; with MKN-74 it was 8 nM. Also, the results for the metabolised at 35 min in [3] and in data set [5] were 85% and 84%, respectively. For the same compound, the IC50 with HCT-116 [1] is 1.1 nM.
With `CC[C@H](C)[C@H]1C(=O)N2CCC[C@H]2C(=O)O[C@H](C(C)(C)C)C[C@@H](C)C[C@H](O)[C@H](C)C(=O)N(C)CCCC(=O)N[C@@H](Cc2ccc(OC)cc2)C(=O)N(C)[C@@H](C)C(=O)N1C`, the half-maximal inhibitory concentration (IC50) in the data set on HCT-116 [1] was found to be 340 nM.
Same read-out and setting: in the case of `CC[C@H](C)[C@H]1C(=O)N2CCC[C@H]2C(=O)O[C@H](C(C)(C)C)C[C@@H](C)C[C@H](O)[C@H](C)C(=O)N2CCC(CC2)C(=O)N[C@@H](Cc2ccc(OC)cc2)C(=O)N(C)[C@@H](CC(C)C)C(=O)N1C` it was 360 nM; in that of `CC[C@H](C)[C@H]1C(=O)N2CCC[C@H]2C(=O)O[C@H](C(C)(C)C)C[C@@H](C)C[C@H](O)[C@H](C)C(=O)N2CCC(CC2)C(=O)N[C@@H](Cc2ccc(OC)cc2)C(=O)N(C)CC(=O)N1C`, 850 nM.
In the case of `CC[C@H](C)[C@H]1C(=O)N2CCC[C@H]2C(=O)O[C@H](C(C)(C)C)C[C@@H](C)C[C@H](O)[C@H](C)C(=O)N(C)CCC(=O)N[C@@H](Cc2ccc(OC)cc2)C(=O)N(C)[C@@H](C)C(=O)N1C`, the half-maximal inhibitory concentration (IC50) with HCT-116 [1] was 3100 nM.
In the case of `COc1ccc(C[C@@H]2NC(=O)C3CCN(CC3)C(=O)[C@@H](C)[C@@H](O)C[C@H](C)C[C@@H](C(C)(C)C)OC(=O)[C@@H]3CCCN3C(=O)[C@H](C(C)C)N(C)C(=O)[C@H](C)N(C)C2=O)cc1`, the IC50 with HCT-116 [1] is 130 nM.
Same read-out and setting: in the case of `CC[C@H](C)[C@H]1C(=O)N2CCC[C@H]2C(=O)O[C@H](C(C)(C)C)C[C@@H](C)C[C@H](O)[C@H](C)C(=O)N(C)Cc2cccc(c2)C(=O)N[C@@H](Cc2ccc(OC)cc2)C(=O)N(C)[C@@H](C)C(=O)N1C` it was 220 nM.
Turning to `CC[C@H](C)[C@H]1C(=O)N2CCC[C@H]2C(=O)O[C@H](C(C)(C)C)C[C@@H](C)C[C@H](O)[C@H](C)C(=O)N2CCC(CC2)C(=O)N[C@@H](Cc2ccc(Cl)cc2)C(=O)N(C)[C@@H](C)C(=O)N1C`, the concentration for 50% growth inhibition (GI50) is 180 nM in the data set on Huh-7; 210 nM in the data set with HCT-116 [2]; 80 nM in the data set with BXPC-3; > 1000 nM with MCF7; 190 nM with A549; 320 nM in the data set with U-87 MG. Also, the GI50 in the data set with 786-0 was > 1000 nM; in the data set on SK-OV-3, 410 nM; in data set [4], 480 nM; in the data set with MKN-74 it was 200 nM. Also, the IC50 in the data set with HCT-116 [1] stood at 69 nM.
For the compound `COc1ccc(C[C@@H]2NC(=O)C3CCN(CC3)C(=O)[C@@H](C)[C@@H](O)C[C@H](C)C[C@@H](C(C)(C)C)OC(=O)[C@@H]3CCCN3C(=O)[C@H](Cc3ccccc3)N(C)C(=O)[C@H](C)N(C)C2=O)cc1`, the concentration for half-maximal inhibition (IC50) with HCT-116 [1] amounted to 710 nM.
Still for that read-out and setting: then `CC[C@H](C)[C@H]1C(=O)N2CCC[C@H]2C(=O)O[C@H](C(C)(C)C)C[C@@H](C)C[C@H](O)[C@H](C)C(=O)NCCCC(=O)N[C@@H](Cc2ccc(OC)cc2)C(=O)N(C)[C@@H](C)C(=O)N1C`, with 2600 nM.
On the same count and under the same terms, then `CC[C@H](C)[C@H]1C(=O)N2CCC[C@H]2C(=O)O[C@H](C(C)(C)C)C[C@@H](C)C[C@H](O)[C@H](C)C(=O)N2CCC(CC2)C(=O)N[C@@H](Cc2ccc(OC)cc2)C(=O)N(C)[C@@H](Cc2ccccc2)C(=O)N1C`, with 1600 nM.
Take `CC[C@H](C)[C@H]1C(=O)N2CCC[C@H]2C(=O)O[C@H](C(C)(C)C)C[C@@H](C)C[C@H](O)[C@H](C)C(=O)N2CCC(CC2)C(=O)N[C@@H](Cc2ccc(OC)cc2)C(=O)N(C)[C@@H](C)C(=O)N1C`: the IC50 with HCT-116 [1] amounted to 120 nM.
On to `COc1ccc(C[C@@H]2NC(=O)C3CCN(CC3)C(=O)[C@@H](C)[C@@H](O)C[C@H](C)C[C@@H](C(C)(C)C)OC(=O)[C@@H]3CCCN3C(=O)[C@H](C)N(C)C(=O)[C@H](C)N(C)C2=O)cc1`, for which, in the data set on HCT-116 [1], the IC50 came to 7500 nM.
Same read-out and setting: then `CC[C@H](C)[C@H]1C(=O)N2CCC[C@H]2C(=O)O[C@H](C(C)(C)C)C[C@@H](C)C[C@H](O)[C@H](C)C(=O)NCCC(=O)N[C@@H](Cc2ccc(OC)cc2)C(=O)N(C)[C@@H](C)C(=O)N1C`, with 3400 nM.
As to `CC[C@H](C)[C@H]1C(=O)N2CCC[C@H]2C(=O)O[C@H](C(C)(C)C)C[C@@H](C)C[C@H](O)[C@H](C)C2=N[C@@H](/C=C(\C)C(=O)N[C@@H](Cc3ccc(OC)cc3)C(=O)N(C)[C@@H](C)C(=O)N1C)CS2` [APRATOXIN A], the concentration for 50% growth inhibition (GI50) in the data set on Huh-7 is 7.2 nM; in the data set on HCT-116 [2] it was 11 nM; with BXPC-3 it was 4.9 nM; in the data set on MCF7 it was > 1000 nM; in the data set with A549, 6.4 nM; in the data set on U-87 MG, 18 nM. Moreover, the 50% growth inhibitory concentration (GI50) was 41 nM with 786-0, 31 nM with SK-OV-3, 39 nM in data set [4] and 9.7 nM in the data set on MKN-74. Besides, in the data set on HCT-116 [1], the IC50 worked out at 2.8 nM.
In the case of `CO[C@@]12[C@H](COC(N)=O)C3=C(C(=O)C(C)=C(N)C3=O)N1C[C@@H]1N[C@@H]12` [MITOMYCIN], the GI50 with Huh-7 is 2000 nM; in the data set on HCT-116 [2] it was 200 nM; with BXPC-3 it was 380 nM; with MCF7 it was 2500 nM; with A549 it was 80 nM; in the data set on U-87 MG it was 1800 nM. Further, the 50% growth inhibitory concentration (GI50) was 210 nM in the data set with 786-0, 100 nM in the data set with SK-OV-3, 1400 nM in [4] and 1700 nM in the data set on MKN-74.

The IC50 is the concentration that inhibits the measured activity by half. For orientation: GI50 means the concentration giving 50% growth inhibition. Higher therefore signals less potent growth inhibition.
